Rows were chosen to be rich in hits. Some 3.1% of all compounds tested hit in one or more screens of this group.
Cneo AK release – Cryptococcus neoformans cell lysis inducers, primary screen, AK release luminescence, single concentration | C. neoformans lysis, adenylate kinase release luminescence, 4 h; normalised: neutral wells 0, clomiphene wells 100 | lysis activity, % at 15 µM | 0.2% of 360,000 active;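 active means mean lysis activity across replicates of at least 80%, whatever share of replicates individually reach that level; inactive means mean lysis activity below 80%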
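Material: C. neoformans cells; Schedule: 4 h static compound exposure, 37 °C, read 1 h post-reagent; Measured by: adenylate kinase release luminescence; Read-out: signal increase indicating cell lysis; Controls: Clomiphene as positive lysis control.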
DENV2 CPE rescue – inhibitors of DENV2 cytopathic effect, primary screen, cell-based, plate reader, single concentration; 1.7% of 350,000 active; CPE inhibition, % at 9.99 µM; DENV2-infected cells, cytopathic effect rescue; in the data active means CPE inhibition above about 20%, passing the limit was not always enough; inconclusive means no clear call, values can overlap the other calls; tested in BHK-21 cells;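 further: 0% = median of neutral control wells and 100% = median of positive control wells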
miR122 inh – miR-122 Renilla sensor signal increase in Huh7, primary screen, miR-122 inhibitor project, cell-based, single point, plate reader. activation (reporter increase), % at 12.5 µM. 0.3% of 340,000 active. Huh7 miR-122 Renilla luciferase sensor, 48 h; neutral wells = 0, positive control = 100;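 active means mean replicate activation score at least 90 and every replicate individually at or above 90; inconclusive means only one of the two criteria met; inactive means neither criterion met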;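 further: higher luciferase means less miR-122 activity so hits act as miR-122 inhibitors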
E-selectin induc – E-selectin induction in HUVECs, primary screen, imaging, HUVEC, immunofluorescence imaging, single point | P16581 | normalized: neutral wells 0, TNF-alpha wells 100 | activation, % at 7.58 µM | 0.37% of 260,000 active | AID 686992, 2013;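 active means mean E-selectin-positive cell signal at least 10% of the positive control, reached in at least 60% of replicates, without over 20% cell loss; inconclusive means no rule given, readout overlaps actives, possibly toxicity-flagged; inactive means the rest, including those meeting only one limit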
Target sequence (P16581 whole entry, looked up): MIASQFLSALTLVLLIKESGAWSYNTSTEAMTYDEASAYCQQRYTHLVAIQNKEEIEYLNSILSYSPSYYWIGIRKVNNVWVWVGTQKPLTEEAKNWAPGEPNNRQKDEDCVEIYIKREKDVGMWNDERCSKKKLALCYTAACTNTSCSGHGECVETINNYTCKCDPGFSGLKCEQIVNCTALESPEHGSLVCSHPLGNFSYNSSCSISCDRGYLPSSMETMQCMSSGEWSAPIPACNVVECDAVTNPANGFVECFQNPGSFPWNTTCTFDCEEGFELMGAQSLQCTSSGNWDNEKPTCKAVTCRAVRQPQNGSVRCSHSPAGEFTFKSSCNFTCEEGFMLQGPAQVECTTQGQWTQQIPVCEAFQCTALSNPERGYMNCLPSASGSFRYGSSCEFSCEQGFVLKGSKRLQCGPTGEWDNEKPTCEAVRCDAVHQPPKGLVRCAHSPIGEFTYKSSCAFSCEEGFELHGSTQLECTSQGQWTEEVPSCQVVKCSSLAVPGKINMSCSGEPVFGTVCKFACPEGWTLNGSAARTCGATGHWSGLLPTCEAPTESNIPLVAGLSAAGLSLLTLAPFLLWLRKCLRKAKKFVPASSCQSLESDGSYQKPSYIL
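Assay system: HUVEC, human umbilical vein endothelial cells / Amount: 3,000 HUVEC/well / Controls: TNF-alpha positive control, DMSO neutral control / Compound dosing: single concentration / Medium: EGM-2 over gelatin coat / Evaluation: percent E-selectin-positive cells / Signal: immunofluorescence imaging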
rRNA inh HTS – reduced GFP signal of wild-type E. coli, primary screen, bacterial rRNA inhibitor project, GFP/RFP fluorescence, OD600, single point | AID 720706, 2013 | E. coli WT GFP vs humanized-ribosome RFP mutants, 24 h; stronger effect = lower value; DMSO median 0, no signal -100 | GFP signal change (wild-type ribosome), % (test concentration not listed) | 1.6% of 350,000 active;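 active means significant combined selectivity score with lowered wild-type GFP, culture density cut under 30%, mutant RFP and density less affected; inactive means any of these conditions unmet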
* = called active by the depositor; ! = a repeat was not active; [ ] = another dose, or the depositor's remark.

CCC(=O)N1[C@H](CO)[C@H](c2ccc(-c3ccc(F)cc3)cc2)[C@@H]1CNC(C)=O was read as Cneo AK release 81.6*, DENV2 CPE rescue inconclusive, miR122 inh 7.1[16.7 µM], E-selectin induc 0.0 and rRNA inh HTS 1.6.
`FC(F)(F)c1ccccc1CN1CCCc2nc(-c3ccc(Br)cc3)ccc21` gave DENV2 CPE rescue 42.1*, E-selectin induc 0.1 and rRNA inh HTS -53.5.
COc1ccc(C(=O)/C=C/c2ccccc2)c(OC)c1 was read as Cneo AK release -14.4, DENV2 CPE rescue inconclusive, miR122 inh 10.7 and rRNA inh HTS 5.6.
`C[C@H]1CN([C@@H](C)CO)C(=O)c2cccc(NC(=O)c3ccncc3)c2O[C@H]1CN(C)C(=O)Nc1ccccc1` gave Cneo AK release 13.6, DENV2 CPE rescue 16.5, miR122 inh 7.6[16.7 µM], E-selectin induc 0.3 and rRNA inh HTS 0.6.
Screening CCOc1ccc(/C=C2/SC(=S)N(CCC(=O)Nc3ccc(C(=O)O)cc3)C2=O)cc1 returned Cneo AK release -0.8, DENV2 CPE rescue -1.6, miR122 inh 1.6, E-selectin induc 0.3 and rRNA inh HTS 10.1.
For CCCCn1c(N)c(Sc2ccc([N+](=O)[O-])cc2)c(=O)[nH]c1=O the results were Cneo AK release 1.3, DENV2 CPE rescue 7.1, miR122 inh -2.1 and rRNA inh HTS 1.8.
For CC(=O)Nc1cccc(-c2cc(NC=O)c3ncc(-c4ccc(C(C)=O)cc4)n3c2)c1 the results were Cneo AK release 3.8, DENV2 CPE rescue 34.0*, E-selectin induc -0.3 and rRNA inh HTS -9.0.
Screening Cc1ccc(-n2c(C3CC3c3ccc(Cl)cc3)n[nH]c2=S)cc1 (stereo not drawn) returned Cneo AK release 5.2, miR122 inh 0.3 and rRNA inh HTS -32.8*.
For O=C(Cc1cccnc1)N[C@H]1CC[C@H](CCn2cc(Cc3ccccc3)nn2)O[C@@H]1CO the results were Cneo AK release -1.8, DENV2 CPE rescue 77.2*, E-selectin induc -0.3 and rRNA inh HTS 2.4.
`O=C1OC(c2ccccc2)c2ccccc21` (stereo not drawn) gave DENV2 CPE rescue 3.2 and rRNA inh HTS 1.5.
COc1ccc(S(=O)(=O)N(C)C[C@H]2OCCCC[C@H](C)Oc3ccc(NC(=O)Nc4c(C)noc4C)cc3C(=O)N([C@H](C)CO)C[C@@H]2C)cc1 was read as Cneo AK release 1.7, DENV2 CPE rescue 67.0*, miR122 inh -2.2[16.7 µM], E-selectin induc -0.2 and rRNA inh HTS -1.3.
For C[C@@H]1CCCCO[C@@H](CN(C)C(=O)Nc2ccc(F)cc2)[C@H](C)CN([C@H](C)CO)C(=O)c2cc(NC(=O)c3ccncc3)ccc2O1 the results were Cneo AK release -4.0, DENV2 CPE rescue 26.8*, miR122 inh -3.6[16.7 µM], E-selectin induc -0.1 and rRNA inh HTS -1.4.
For CCC(=O)N1C[C@H](C)[C@H](OC)CN(C)C(=O)c2cc(NC(=O)c3cc(C)on3)ccc2OC[C@@H]1C the results were miR122 inh 9.9[16.7 µM], E-selectin induc 0.0 and rRNA inh HTS -0.9.
Screening C1CCCCCC(=NNc2nn[nH]n2)CCCCC1 returned Cneo AK release 2.8, DENV2 CPE rescue 3.1, miR122 inh -15.9, E-selectin induc 67.3* and rRNA inh HTS 20.3.
OC[C@H]1[C@@H]2c3ccccc3NC[C@@H]2N1CC1CCOCC1 was read as Cneo AK release -3.4, DENV2 CPE rescue 22.1*, miR122 inh 0.0[16.7 µM], E-selectin induc -0.2 and rRNA inh HTS 3.7.
For CC(=O)Oc1ccc(/C=C2/CCc3ccccc3C2=O)cc1 the results were Cneo AK release -5.9, DENV2 CPE rescue -1.9, miR122 inh -1.1, E-selectin induc 2.7 and rRNA inh HTS -30.7*.
`COCC(=O)N(C)C[C@H]1Oc2ncc(C#Cc3ccccc3)cc2C(=O)N([C@H](C)CO)C[C@H]1C` gave Cneo AK release -2.1, DENV2 CPE rescue inconclusive, miR122 inh 27.3[16.7 µM], E-selectin induc 4.9 and rRNA inh HTS 4.0.
Nc1ccc2c(c1)Cc1cc(N)c(Cl)cc1-2 was read as Cneo AK release -3.7, DENV2 CPE rescue -1.3, E-selectin induc 1.6 and rRNA inh HTS -31.4*.
`CCOc1cc(C)c(S(=O)(=O)Nc2ccc3cn[nH]c3c2)cc1C` gave Cneo AK release 2.0 and miR122 inh 124.0*.
Screening COc1ccc2c3c(n(C)c2c1)[C@H](CO)N(Cc1cccc(Cl)c1)CC31CCN(C(C)=O)CC1 returned DENV2 CPE rescue 15.9, E-selectin induc -0.2 and rRNA inh HTS -4.7.
For O=S(=O)(NC1CCCCC1)c1cccc(-c2nnc(-c3ccccc3)o2)c1 the results were Cneo AK release -1.1 and miR122 inh 100.4*.
O=C(NCc1ccccn1)C(=O)C1C(=O)Nc2ccccc21 (stereo not drawn) was read as DENV2 CPE rescue -3.4 and rRNA inh HTS 13.1.
Screening CC(=O)c1ccc(OC(=O)CCNC(=O)c2ccccc2)cc1 returned Cneo AK release -0.3, DENV2 CPE rescue 0.6, miR122 inh -4.6, E-selectin induc 0.1 and rRNA inh HTS 3.3.
O=S(=O)(c1cccc(Br)c1)N1CCN(C(=S)NCC2CCCO2)CC1 (stereo not drawn) was read as DENV2 CPE rescue 67.7*, E-selectin induc -0.6 and rRNA inh HTS 4.5.
For COc1cccc(S(=O)(=O)Nc2ccc3c(c2)C(=O)N(C)C[C@@H](OC)[C@@H](C)CN(C(=O)Cc2cccnc2)[C@H](C)CO3)c1 the results were Cneo AK release -0.7, DENV2 CPE rescue 51.8*, E-selectin induc -0.4 and rRNA inh HTS 1.7.
`C[C@H](O)C#Cc1ccc2c(c1)O[C@@H](CN(C)C(=O)Cc1ccccn1)[C@H](C)CN([C@@H](C)CO)S2(=O)=O` gave Cneo AK release -2.3, DENV2 CPE rescue 12.1, miR122 inh 1.9[16.7 µM], E-selectin induc -0.1 and rRNA inh HTS 0.2.

Bioassay records deposited in PubChem by Broad Institute.
